In publication PMC3549054 (Biochemistry, 2012):
pKd: −log10 of the molar value. Entries after “also recorded” stand apart in the source; their conditions may differ. Like-named read-outs stand apart in the source and are kept apart here.

Legend:
rGAPDH [1] = target: T1, rGAPDH (Oryctolagus cuniculus, UniProt P46406); test: Binding of pre-reduced heme to rGAPDH; set-up: species or system rabbit; conditions: after 10 min
rGAPDH [2] = target: T1, rGAPDH; test: Kinetics of heme transfer from GAPDH to apo-myoglobin, koff; format: binding, rabbit; conditions: for Kd: Wild type rGAPDH
rabbit GAPDH = rabbit GAPDH (Oryctolagus cuniculus, UniProt P46406); test: UV-visible binding of protoporphyrin IX analogs to rabbit GAPDH
Sequence of rabbit GAPDH (P46406 2-333 limits assumed): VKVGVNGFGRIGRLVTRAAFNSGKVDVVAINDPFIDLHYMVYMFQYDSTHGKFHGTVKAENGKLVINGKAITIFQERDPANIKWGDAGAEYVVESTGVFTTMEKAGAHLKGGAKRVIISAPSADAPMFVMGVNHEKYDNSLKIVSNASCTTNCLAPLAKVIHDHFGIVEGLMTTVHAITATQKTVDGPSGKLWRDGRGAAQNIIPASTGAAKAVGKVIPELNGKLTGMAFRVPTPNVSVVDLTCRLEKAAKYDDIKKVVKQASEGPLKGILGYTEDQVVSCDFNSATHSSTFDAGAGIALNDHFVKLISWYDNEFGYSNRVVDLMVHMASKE

CBS = conditions: ref [44]; cited from earlier work
[3] = target: Fe(II)-GAPDH (ferrous rGAPDH-heme) (Oryctolagus cuniculus, UniProt P46406); test: Stopped-flow kinetics of CO binding to Fe; set-up: species or system rabbit
Sequence of Fe(II)-GAPDH (ferrous rGAPDH-heme) (P46406 2-333): as the sequence (P46406 2-333 limits assumed) above

rGAPDH [4] = target: T1, rGAPDH; test: GAPDH dehydrogenase activity assay; format: biochemical, rabbit; conditions: data not shown
Procedure, shortened: (§1)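 NADH formation was followed at 340 nm (ε340 = 6.22 mM−1cm−1) in 40 mM triethanolamine, 50 mM Na2HPO4, 0.2 mM EDTA, pH 8.9, with 2 mM NAD and 2 mM D-glyceraldehyde 3-phosphate. Reactions were started with ~1 µg enzyme. The rabbit enzyme was N-His6, Ni-NTA purified; the human enzyme was a GST fusion cleaved with thrombin. Both were expressed in E. coli.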

CcmE = conditions: ref [82], cited from earlier work
[5] = target: HRI (heme regulated inhibitor), eIF2α; conditions: ref [60], cited from earlier work
Sperm whale Mb = conditions: ref [56]; cited from earlier work
BSA = conditions: cited from earlier work
PhuS = conditions: ref [57]; cited from earlier work
pa-HO = conditions: ref [57], cited from earlier work
HasAp = conditions: ref [34], cited from earlier work
HTP (PhuT) = conditions: ref [21], cited from earlier work
Rv0203 = conditions: ref [85], cited from earlier work
Shp = conditions: ref [84], cited from earlier work
Apo-DHR51-LBD = conditions: read-out: Kd (direct); ref [81]; cited from earlier work
hGAPDH = hGAPDH (Homo sapiens, UniProt P04406); test: GAPDH dehydrogenase activity assay; format: biochemical; conditions: data not shown
Sequence of hGAPDH (P04406 2-335 limits assumed): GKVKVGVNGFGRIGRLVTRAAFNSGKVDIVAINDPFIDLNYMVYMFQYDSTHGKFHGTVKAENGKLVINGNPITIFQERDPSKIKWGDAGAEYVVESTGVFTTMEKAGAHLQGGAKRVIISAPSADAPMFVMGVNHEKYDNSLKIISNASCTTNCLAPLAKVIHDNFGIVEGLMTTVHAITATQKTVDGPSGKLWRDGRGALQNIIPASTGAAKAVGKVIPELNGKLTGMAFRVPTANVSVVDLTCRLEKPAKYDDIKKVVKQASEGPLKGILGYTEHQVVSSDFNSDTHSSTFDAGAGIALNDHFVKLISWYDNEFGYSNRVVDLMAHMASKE
Procedure, shortened: as §1

rGAPDH [6] = target: T1, rGAPDH; test: Spectrophotometric titration of GAPDH with hemin; format: binding, rabbit
HtsA = conditions: ref [83], cited from earlier work
rGAPDH [7] = target: T1, rGAPDH; test: Stopped-flow kinetics of heme binding to GAPDH, kon; set-up: species or system rabbit; conditions: ferric heme, 10 °C
Procedure, shortened: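 N-terminally His6-tagged rabbit GAPDH, expressed in E. coli BL21(DE3) and Ni-NTA purified. Freshly prepared hemin (5 µM) was mixed by stopped-flow at 10 °C with rGAPDH at 10–80 µM in 100 mM EPPS pH 7.6, 150 mM NaCl and 10% glycerol. Traces were collected on a diode array detector, and kobs was obtained from single-exponential fits.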

[8] = target: Nuclear hormone receptor, Rev-erb β; conditions: read-out: Kd (direct), ref [14], cited from earlier work
nitrobindin = conditions: ref [68]; cited from earlier work
Ferric rGAPDH-heme = Ferric rGAPDH-heme (Oryctolagus cuniculus, UniProt P46406); format: binding, rabbit
Sequence of Ferric rGAPDH-heme (P46406 2-333): as the sequence (P46406 2-333 limits assumed) above

rGAPDH [9] = target: T1, rGAPDH; test: Ethoxylation of His residues with DEPC, then heme binding by UV-vis; format: biochemical, rabbit; conditions: 15 mM DEPC, 2 h on ice
Procedure, shortened: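 Recombinant rabbit GAPDH (N-His6, E. coli BL21(DE3), Ni-NTA purified), 100 µM apo or preformed with 20 µM heme, treated with 15 mM DEPC on ice in 40 mM EPPS pH 7.6, 150 mM NaCl, 10% glycerol. Excess DEPC removed by three buffer exchanges on 10 kDa spin columns. Protein diluted to ~40 µM; UV-vis spectra taken before and after adding 8 µM fresh hemin.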

[10] = Redox potentiometry of rGAPDH-heme; format: physicochemical; conditions: titration of ferric complex with dithionite
[11] = pH 7.4 (Tris, 100 mM, 10% glycerol), room temperature
[12] = CO-saturated buffer (1 mM final concentration), 10 °C
[13] = fit of Equation 2 to fast phase

T1 sequence (P46406 2-333 limits assumed): as above

## C=CC1=C(C)c2cc3[n-]c(cc4[n-]c(cc5nc(cc1n2)C(C)=C5C=C)c(C)c4CCC(=O)O)c(CCC(=O)O)c3C.[Fe+2] [ferrous heme]
rGAPDH [1]
  fraction of total available reduced heme forming a complex with rGAPDH: 18%
rGAPDH [2]; ferrous heme, 25 °C, anaerobic, single exponential
  koff of ferrous (reduced) heme: 0.0042 s⁻¹

## C=CC1=C(C)c2cc3[nH]c(cc4nc(cc5[nH]c(cc1n2)c(C)c5CCC(=O)O)C(CCC(=O)O)=C4C)c(C)c3C=C [Protoporph IX, Protoporphyrin IX]
Rabbit GAPDH; [11]
  Binding to GAPDH (Comments): No binding

## [C-]#[O+] [CO, carbon monoxide]
CBS
  rebinding rate ratio for displacement of Cys^52 by CO: 106 µM
[3]
  kobs, 6-coord, 420 nm: 1.2 s⁻¹
[3]; [12]
  kobs1 (fast phase) of CO binding: 1.5 s⁻¹
  kobs2 (slow phase) of CO binding: 0.068 s⁻¹
[3]; [CO]>0.2 mM
  rate of distal ligand displacement by CO: 1.75 s⁻¹
[3]; [13]
  axial ligand dissociation rate constant k−Y: ~ 2 s^−1
  ligand rebinding rate ratio kY/k'CO: ~ 0.1 mM
[3]; saturating [CO], [rGAPDHtetramer]/[heme] < 1:1
  kobs 5-coord, 410 nm: 4.3 s⁻¹

## C=CC1=C(C)c2cc3[n-]c(cc4[n-]c(cc5nc(cc1n2)C(C)=C5C=C)c(C)c4CCC(=O)O)c(CCC(=O)O)c3C.[Cl-].[Fe+3] [hemin, Fe(III)-protoporphyrin IX]
rGAPDH [4]
  effect of heme binding on dehydrogenase activity: does not affect
CcmE; read-out: Kd (direct) (M), high affinity
  Kd: 2e-07 M
CcmE; read-out: Kd (direct) (M), low affinity
  Kd: 1e-05 M
[5]; read-out: Kd (koff/kon)
  pKd: 9.85
[5]
  koff: 0.0015 s⁻¹
  kon: 1.1e+07 M⁻¹ s⁻¹
Sperm whale Mb
  koff: 8.4e-07 s⁻¹
  kon: 7.6e+07 M⁻¹ s⁻¹
BSA; BSA-heme, ref [65]
  heme dissociation rate: 10^−2 s^−1
BSA; read-out: Kd (koff/kon), ref [56]
  pKd: 9.66
BSA; ref [56]
  koff: 0.011 s⁻¹
  kon: 5e+07 M⁻¹ s⁻¹
PhuS
  koff: 0.036 s⁻¹
  kon: 180000 M⁻¹ s⁻¹
pa-HO; read-out: Kd (koff/kon)
  pKd: 6.22
pa-HO
  koff: 0.066 s⁻¹
  kon: 110000 M⁻¹ s⁻¹
HasAp; read-out: Kd (koff/kon)
  pKd: 4.46
HasAp
  kon: 1.6e+07 M⁻¹ s⁻¹
HTP (PhuT); read-out: Kd (direct)
  pKd: 2.92
HTP (PhuT)
  koff: 0.00038 s⁻¹
Rv0203; read-out: Kd (koff/kon)
  pKd: 9.21
Rv0203
  koff: 0.082 s⁻¹
  kon: 1.3e+08 M⁻¹ s⁻¹
Shp; read-out: Kd (koff/kon)
  pKd: 4.66
Shp
  kon: 1.6e+06 M⁻¹ s⁻¹
Apo-DHR51-LBD
  pKd: 6.37
hGAPDH
  effect of heme binding on dehydrogenase activity: does not affect
rGAPDH [6]; read-out: Kd (direct), Wild type rGAPDH
  pKd: 7.62
rGAPDH [6]; read-out: dissociation constant (Kd), direct titration, 10 µM rGAPDH, hemin 0–35 µM, 100 mM Tris pH 7.4, 10% glycerol
  pKd: 7.62
rGAPDH [2]; ferric heme, 10 °C, bi-exponential fit
  koff1 (fast phase): 0.007 s⁻¹
rGAPDH [2]; read-out: Kd (koff/kon) (M), from fast koff
  Kd: 3.9e-07 M
rGAPDH [2]; read-out: Kd (koff/kon) (M), from slow koff
  Kd: 1.9e-08 M
rGAPDH [2]; read-out: approximate affinities from koff/kon, ferric heme, 10 °C
  pKd: 6.41 to 7.72
HtsA; read-out: Kd (koff/kon)
  pKd: 5.10
HtsA
  kon: 8e+07 M⁻¹ s⁻¹
rGAPDH [7]
  kon: 17800 M⁻¹ s⁻¹
[8]; Rev-erb β (oxidized)
  pKd: 6.93
[8]; Rev-erb β (reduced)
  pKd: 7.64
nitrobindin
  heme loss rate: 3.6e-05 s⁻¹
Rabbit GAPDH; [11]
  Binding to GAPDH (Comments): LS, red-shift

## C=Cc1c(C)c2cc3[nH]c(cc4nc(cc5nc(cc1[nH]2)C(C)=C5CCC(=O)[O-])C(CCC(=O)[O-])=C4C)c(C)c3C=C.[Co+2] [Co(III)-protoporph IX, Co(III)-protoporphyrin IX]
Rabbit GAPDH; [11]
  Binding to GAPDH (Comments): LS, red-shift
Rabbit GAPDH; pH 7.4 (Tris, 100 mM, 10% glycerol), room temperature, listed as Co(III)-protoporphyrin IX
  Binding to GAPDH (Comments): bound

## N#C[S-].[Na+] [thiocyanate]
Ferric rGAPDH-heme
  binding to ferric rGAPDH-heme (spectral shift): did not bind

## Fe(III)-2,4-diacetyldeuteroporph IX
Rabbit GAPDH; pH 7.4
  Binding to GAPDH (Comments): LS, partial binding, red-shift

## Zn(II)-protoporph IX
Rabbit GAPDH; pH 7.4
  Binding to GAPDH (Comments): LS, partial binding, red-shift

## c1c[nH]cn1 [imidazole]
Ferric rGAPDH-heme
  binding to ferric rGAPDH-heme (spectral shift): did not bind
  binding to ferric rGAPDH-heme / displacement of distal ligand (as summarised): unable to bind

## CCOC(=O)OC(=O)OCC [DEPC, diethylpyrocarbonate]
rGAPDH [9]
  effect of DEPC on preformed rGAPDH-heme spectral properties: did not alter; also recorded: had no effect; also recorded: does not alter
  effect of DEPC treatment of heme-free rGAPDH on heme binding: abolished the protein’s ability to bind heme; also recorded: hampered heme binding completely; also recorded: unable to bind heme

## GAPDH-heme: pre-formed complex of rabbit GAPDH with heme
[10]
  midpoint potential, reductive titration: −153 ± 4 mV

## [N-]=[N+]=[N-] [azide]
Ferric rGAPDH-heme
  binding to ferric rGAPDH-heme / displacement of distal ligand (as summarised): unable to bind; also recorded: not displaced

## Fe(III)-mesoporph IX
Rabbit GAPDH; pH 7.4
  Binding to GAPDH (Comments): LS, red-shift

## Fe(III)-deuteroporph IX
Rabbit GAPDH; pH 7.4
  Binding to GAPDH (Comments): LS, red-shift
